According to ChEMBL document CHEMBL1811869, “Tigliane-type diterpenoid glycosides from Euphorbia fischeriana” (J Nat Prod, 2011):

Experiments:
[1] = Cytotoxicity against human C8166 cells by MTT assay; type: cell-based
Outline: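 C8166 cell viability read by MTT method, with CC50 derived.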

[2] = Therapeutic index, ratio of CC50 for C8166 cells to EC50 for Human immunodeficiency virus 1; type: cell-based; conditions: read-out: Ratio CC50/EC50
[3] = tested on: Human immunodeficiency virus 1; test: Antiviral activity against Human immunodeficiency virus 1 infected in human C8166 cells assessed as inhibition of virus-induced cytopathic effect; type: functional, organism-based; conditions: Human immunodeficiency virus 1, C8166
Outline: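 HIV-1 cytopathic-effect inhibition assay in C8166 cells, with EC50 derived. Zidovudine (AZT) run as the positive-control drug.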

| EC50 [3] [nM] | SMILES | CC50 [1] [nM] | selectivity ratio [2] |
| --- | --- | --- | --- |
| – | Cc1cn([C@H]2C[C@H](N=[N+]=[N-])[C@@H](CO)O2)c(=O)[nH]c1=O [ZIDOVUDINE] | 4070 | 1.02e+06 |
| 20 | CC(=O)O[C@@]12[C@H](O)[C@@H](C)[C@@]3(O)[C@@H](C=C(CO[C@@H]4O[C@H](CO)[C@@H](O)[C@H](O)[C@H]4O)C[C@]4(O)C(=O)C(C)=C[C@@H]34)[C@@H]1C2(C)C [FISCHEROSIDES C] | > 350 | > 17.5 |
| 0.3 | CC(=O)OCC1=C[C@H]2[C@@H]3C(C)(C)[C@]3(OC(C)=O)C[C@@H](C)[C@]2(O)[C@@H]2C=C(C)C(=O)[C@@]2(O)C1 | 110 | > 367 |
| 70 | CC(=O)O[C@@]12C[C@@H](C)[C@@]3(O)[C@@H](C=C(CO[C@@H]4O[C@H](COC(=O)c5cc(O)c(O)c(O)c5)[C@@H](O)[C@H](O)[C@H]4O)C[C@]4(O)C(=O)C(C)=C[C@@H]34)[C@@H]1C2(C)C [FISCHEROSIDES B] | > 280 | > 4 |

| SMILES | EC50 [3] [nM] | CC50 [1] [nM] | selectivity ratio [2] |
| --- | --- | --- | --- |
| CC(=O)O[C@@]12C[C@@H](C)[C@@]3(O)[C@@H](C=C(CO)C[C@]4(O)C(=O)C(C)=C[C@@H]34)[C@@H]1C2(C)C [PROSTRATIN] | 0.06 | > 510 | > 8500 |
| CC(=O)O[C@@]12C[C@@H](C)[C@@]3(O)[C@@H](C=C(CO[C@@H]4O[C@H](CO)[C@@H](O)[C@H](O)[C@H]4O)C[C@]4(O)C(=O)C(C)=C[C@@H]34)[C@@H]1C2(C)C [FISCHEROSIDES A] | 170 | > 360 | > 2.12 |
